This is a sample that favours compounds with a hit; in the whole collection about 2.1% have one here.
RanGTP-Impb inh: inhibitors of RanGTP-importin-beta interaction, primary screen, biochemical, FRET, CFP-Ran, YFP-importin-beta, homogeneous. cell-free CFP-Ran/YFP-importin-beta FRET ratio. inhibition, % (no concentration beside the values). hit rate 1.1% among 300,000. AID 2216;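 active = more than half of the replicate wells show a fall in the fluorescence ratio signal beyond about 16%, limit read from the data, passing the limit was not always enough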;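 also: 0% = DMSO wells and 100% = Ran loaded with GDP instead of GTP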
Runt-CBFb FRET: inhibitors of human RUNX1 Runt domain binding to CBFb. inhibition, % at 20 µM. hit rate 0.46% among 220,000. Cerulean-Runt/Venus-CBFb FRET ratio 530/480, 1 h;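 active = inhibition over about 50% at 20 µM in the single-dose screen, limit read from the data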;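 also: 0% = DMSO wells and 100% = excess unlabeled CBFb competitor control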
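Schedule: protein complex preformed 1 h, compound exposure 1 h, room temperature, dark; test system: Cerulean-labeled Runt domain protein; amount: 100 nM per protein; buffer or medium: Tris 50 mM pH 7.5, KCl, K2SO4, 0.01% BSA; read-out: loss of energy transfer signal; detection: FRET fluorescence; controls: 5 µM unlabeled CBFb as full-inhibition high control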
p97 inhibitor: human p97 ATPase inhibition | recombinant p97 ATPase, Kinase-Glo ATP luminescence, 3 h | inhibition, % at 8 µM | hit rate 0.42% among 220,000 | AID 1481; in the data active = inhibition above about 15%;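 also: 0% = DMSO vehicle and 100% = wells lacking enzyme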
Target sequence (P55072 whole entry, looked up): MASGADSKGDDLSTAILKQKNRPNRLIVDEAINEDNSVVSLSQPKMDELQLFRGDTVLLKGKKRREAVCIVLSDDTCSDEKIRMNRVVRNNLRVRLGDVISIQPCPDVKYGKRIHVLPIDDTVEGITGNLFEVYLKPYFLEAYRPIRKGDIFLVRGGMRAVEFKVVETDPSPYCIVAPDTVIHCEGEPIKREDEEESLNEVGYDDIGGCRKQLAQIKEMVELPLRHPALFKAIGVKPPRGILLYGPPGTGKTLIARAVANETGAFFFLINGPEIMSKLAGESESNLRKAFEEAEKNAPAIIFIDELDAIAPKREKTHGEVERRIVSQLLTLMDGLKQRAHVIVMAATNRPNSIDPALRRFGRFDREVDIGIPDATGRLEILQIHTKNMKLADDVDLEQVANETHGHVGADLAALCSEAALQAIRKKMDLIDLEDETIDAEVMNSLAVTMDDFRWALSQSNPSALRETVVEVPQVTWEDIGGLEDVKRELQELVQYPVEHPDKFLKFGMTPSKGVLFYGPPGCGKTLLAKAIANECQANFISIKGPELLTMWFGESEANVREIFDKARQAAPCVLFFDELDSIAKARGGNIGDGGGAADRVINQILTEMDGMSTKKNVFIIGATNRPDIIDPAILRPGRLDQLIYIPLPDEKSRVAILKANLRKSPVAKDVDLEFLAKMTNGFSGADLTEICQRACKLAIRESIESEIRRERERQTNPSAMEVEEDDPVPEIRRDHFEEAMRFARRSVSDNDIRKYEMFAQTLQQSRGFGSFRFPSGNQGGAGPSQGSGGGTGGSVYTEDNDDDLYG
TbHK1 inh: blocks Trypanosoma brucei hexokinase 1 activity | hit rate 0.11% among 220,000 | recombinant TbHK1, G6PDH-coupled NADH A340 | inhibition, % at 10 µM;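 active = inhibition of 50% or more in the single-dose primary screen; inactive = inhibition below 50%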
Hck Nef HTS: human Hck-Nef kinase inhibition. P08631. Recombinant Hck-YEEI plus Nef, Z-Lyte FRET kinase assay. inhibition, % at 20 µM. hit rate 0.68% among 220,000;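 active = Hck-Nef kinase inhibition above about 50%, limit read from the data; inactive = inhibition below that limit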;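 also: 0% = DMSO with Hck plus Nef and 100% = Hck alone without Nef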
Runt-SMMHC FRET: Runt domain-CBFb-SMMHC interaction inhibition; hit rate 0.74% among 220,000; Cerulean-Runt/Venus-CBFb-SMMHC FRET ratio 530/480, 1 h; AID 1434; inhibition, % at 20 µM;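 active = mean inhibition across duplicate retests at 20 µM reaching about 50%, limit read from the data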;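 also: 0% = DMSO wells and 100% = wells with excess untagged CBFb-SMMHC; inhibitors lower the FRET ratio by blocking Runt binding to CBFb-SMMHC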
An asterisk follows results filed as active; u = inconclusive; x = no result given.

SMILES	RanGTP-Impb inh	Runt-CBFb FRET	p97 inhibitor	TbHK1 inh	Hck Nef HTS	Runt-SMMHC FRET
Cc1ccc(/C=N\Nc2cn[nH]c(=O)c2Cl)cc1	4.5	1.2	2.0	-66.9	1.6	-0.4
Cc1cc(C(=O)N2CCCC(Nc3ccc(F)cc3)C2)n(C)n1 (stereo unspecified)	3.2	x	x	x	x	x
COc1cccc(CNC(=O)C2CCN(S(=O)(=O)c3ccc4c(c3)OCCO4)CC2)c1	2.1	x	x	x	x	x
Cc1ccc(NC(=O)Cn2sc3nc(C)cc(C)c3c2=O)c(Cl)c1	-3.1	-4.1	2.5	16.5	-145.1	51.4*
O=C(c1ccco1)[C@@H]1[C@@H]2C(=O)N(c3ccc(F)cc3)C(=O)[C@@H]2C2c3ccccc3C=CN21 (stereo partly specified)	45.3*	-12.9	9.3	-10.4	0.9	-44.8
CC(C)N(C(=O)CN1C(=O)NC2(CCCCCC2)C1=O)C(C)C	0.2	4.3	-1.1	-6.9	1.4	2.0
Cc1cc(N)n2nc(C)c(-c3ccccc3)c2n1	u	94.7*	6.7	-6.6	2.0	-11.3
Cc1cc2n(n1)C(c1cccs1)Nc1ccccc1-2 (stereo unspecified)	u	-3.2	-3.5	16.1	-21.7	-0.9
CC(=O)c1sc2nc(-c3ccc(C)cc3)c3c(c2c1N)CCCC3	66.4*	3.0	-1.7	-12.0	4.5	10.3
COc1ccc(Cl)cc1NC(=O)CSc1nnc(-c2ccco2)o1	0.8	x	x	x	x	x
CCOC(=O)c1cc2c(=O)n3cccc(C)c3nc2n(Cc2ccccc2Cl)c1=N	x	125.5*	x	x	x	65.0*
COc1cc(/C=C2\CCCc3c2nc2ccccc2c3C(=O)O)cc(Br)c1O	0.2	x	x	x	x	x
OC(c1ccccc1)(c1ccccc1)c1ccn[nH]1	5.5	x	x	x	x	x
COc1c(/C=N/NC(N)=S)c(C)nn1-c1ccccc1	2.0	-2.1	-5.2	30.6	3.6	-0.9
CSC(=S)N/N=C/c1ccc(N(C)C)cc1	0.9	18.5	4.7	3.2	17.8	51.7*
CCOC(=O)c1[nH]c2c(c1-c1ccccc1)C(=O)CC(c1ccc(OCC)cc1)C2 (stereo unspecified)	-2.2	-0.1	-3.5	-0.6	-1.2	2.1
Cc1cccc2cc(C#N)c(NCCNS(=O)(=O)c3ccc4c(c3)OCCO4)nc12	u	28.2	-0.2	4.2	18.7	76.0*
Cc1ccc(NC(=O)CN2C(=O)S/C(=C/c3ccc(-c4cc(C(=O)O)ccc4C)o3)C2=O)cc1C	35.8*	13.1	0.6	30.9	15.7	-42.1
O=C(O)c1ccccc1-c1nc(-c2ccccc2)c(-c2ccccc2)[nH]1	-0.8	0.7	0.8	-8.2	3.8	3.8
CCCCCCc1cc2cc(-c3nnc(-c4ccccc4O)o3)c(=O)oc2cc1O	158.6*	11.4	-0.2	19.3	-17.3	38.0
O=c1cc(CSc2nc3ccccc3c(=O)[nH]2)c2ccc(O)cc2o1	6.5	21.1	3.0	33.1	27.4	51.9*
COCC1CCN(C(=O)c2oc3c(F)cccc3c2C)C1 (stereo unspecified)	1.4	x	x	x	x	x
CCCn1cnc2cc(NCc3cccc(OC)c3)ccc21	23.7*	10.4	0.7	-1.1	1.1	12.9
Clc1ccc(-c2cn3nc4c(nc3n2)CCCC4)cc1	69.9*	12.3	1.8	-7.0	0.6	57.2
COc1ccc(CN(C)C(=O)c2cc(S(=O)(=O)N3CCOCC3)ccc2N2CCCC2)cc1	6.9	x	x	x	x	x
SMILES	RanGTP-Impb inh	Runt-CBFb FRET	p97 inhibitor	TbHK1 inh	Hck Nef HTS	Runt-SMMHC FRET
CCc1nc2sc(C(C)=O)c(N)c2c2c1CCCC2	28.0*	34.1	7.6	7.5	37.1	81.0*
CCOc1ccc(CNc2ccc3c(c2)ncn3C(C)(C)C)cc1	19.1*	x	x	x	x	x
O=C(Nc1ccc2cn[nH]c2c1)c1c(Cl)cccc1Cl	1.4	5.4	-3.3	-2.0	10.9	8.1
CCOC(=O)N1CCC(NC(=O)c2ccc(Cl)cc2)CC1	1.1	1.1	3.4	-2.0	12.7	2.6
COc1ccc(C2C3=C(CC(C)(C)CC3=O)Nc3c2c(=O)[nH]c(=O)n3Cc2ccccc2)cc1OC (stereo unspecified)	87.7*	55.6*	-4.4	-7.4	5.9	78.7*
CCNC(=O)/C(C#N)=C/c1c(N2CCN(C)CC2)nc2c(C)cccn2c1=O	-55.8	x	x	x	x	x
CCOc1cc(C(=O)N2CCCN(C)CC2)cc(OCC)c1OCC	-0.3	x	x	x	x	x
N#Cc1c(N)n(-c2ccc(N)cc2)c2nc3ccccc3nc12	-0.5	1.1	2.3	-18.6	2.8	0.1
CCc1ccc(N2CC(C(=O)OCC(=O)c3c(N)n(CC(C)C)c(=O)n(C)c3=O)CC2=O)cc1 (stereo unspecified)	-2.8	x	x	x	x	x
CN(/N=C/c1cc(Cl)cc(Cl)c1O)C(=S)NC(C)(C)C	4.5	35.7	0.3	-23.8	-92.3	90.1*
CCC(C)(C)NC(=O)C(c1ccco1)N(C(=O)c1csnn1)c1cccc(F)c1 (stereo unspecified)	3.1	-1.6	-3.7	-9.1	-0.7	-0.4
O=C(O/N=C1\CCS(=O)(=O)c2sccc21)C1CC1	100.7*	0.0	1.2	1.0	14.0	1.9
COc1cccc(/C(O)=C2/C(=O)C(=O)N(c3cc(C)on3)C2c2cccs2)c1 (stereo unspecified)	1.2	77.2*	6.6	-21.7	1.2	145.1*
CCOc1ccc(NC(=O)CSc2nc3ccccc3nc2N2CCCC2)cc1	4.0	x	x	x	x	x
Cn1c(=O)cc(SCC(=O)NCCC2=CCCCC2)c2cc(Cl)ccc21	-1.8	-10.5	2.5	-10.6	0.7	-3.5
COCCN(CCOC)c1cc(C)c(C#N)c2nc3ccccc3n12	57.4*	52.9*	-1.8	-8.2	6.1	62.6*
CC(C)Oc1ccc(CNCC2(O)CCOC(C)(C)C2)cc1 (stereo unspecified)	4.4	-2.5	0.3	-2.4	1.5	0.8
Cc1ccc(CN2CCN(C(=O)CCN3C(=O)c4ccccc4C3=O)CC2)cc1	6.1	108.1*	3.1	-5.6	-0.1	4.9
O=C(/C=C/c1cn(-c2ccccc2)nc1-c1ccccc1)Nc1ccc(C(=O)O)cc1	-2.6	-6.4	1.2	-23.3	-3.4	-1.6
CCOC(=O)N1CCN(C(=O)c2cc3c(=O)n4cccc(C)c4nc3s2)CC1	-1.4	x	x	x	x	x
Cn1c(C(=O)N2CCc3ccccc3C2)cc2c(=O)n3ccccc3nc21	1.2	20.9	1.7	32.3	28.8	78.8*
Cc1cccc2cc(COC(=O)C3CCCO3)c(=O)[nH]c12 (stereo unspecified)	0.0	0.3	0.2	-21.0	0.2	-2.2
CNS(=O)(=O)c1ccc(Oc2ccc(S(=O)(=O)NC)cc2)cc1	x	0.0	5.1	-6.7	0.5	3.4
NC(=O)c1ccccc1NC(=O)CSc1cn[nH]n1	1.5	x	x	x	x	x
COc1ccc(/C=N\NC(=O)C2C(=O)NCC2c2ccccc2)cc1O (stereo unspecified)	u	-1.7	-2.9	-10.9	-0.6	-10.9
CCCCN(CCCNC(=O)C1CCN(S(=O)(=O)CC)CC1)c1ccccc1	21.8*	1.9	-4.6	-4.8	0.0	7.3
